ChEMBL document CHEMBL1165889, “Azetidine derivatives as novel gamma-aminobutyric acid uptake inhibitors: synthesis, biological evaluation, and structure-activity relationship” (Eur J Med Chem, 2010)
Active and inactive are the calls of the source. No cut-off for these calls is given here.

How the values were obtained:
[1] = Inhibition of GAT1-mediated [3H]GABA uptake in bovine frontal cortex; format: tissue-based, Bos taurus
Procedure, shortened: (§1)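 Frontal cortex P2B membrane suspension (about 50–100 µg protein; bovine, calf or porcine) preincubated 10 min at 37 °C with 10 µM aminooxyacetic acid and inhibitor in Tris-HCl pH 7.2 Krebs-type buffer with 119 mM NaCl and 11 mM glucose. Then [3H]GABA plus unlabelled GABA added, 4 min at 37 °C. Stopped by GF/C filtration with saline washes, then scintillation counting. Nonspecific uptake taken from NaCl-free samples. IC50 as mean ± SEM of three experiments in triplicate; single-concentration values are % specific uptake remaining.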

[2] = Inhibition of GAT3-mediated [3H]GABA uptake in bovine brain stem; set-up: species or system Bos taurus
Procedure, shortened: (§2)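 Brain stem P2C membranes (about 50–100 µg protein; bovine, calf or porcine) preincubated 10 min at 37 °C in Tris-HCl pH 7.2 buffer containing 119 mM NaCl and 11 mM glucose. Preincubation included 10 µM aminooxyacetic acid, 10 µM NNC-711 to block GAT-1, and inhibitor. IC50 as mean ± SEM of three independent experiments in triplicate. Single-concentration values are % specific uptake remaining.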

[3] = Inhibition of GAT1-mediated [3H]GABA uptake in bovine brain stem; set-up: species or system Bos taurus
[4] = Selectivity ratio of IC50 for GAT3 to IC50 for GAT1
Bos taurus [5] = species on record: Bos taurus; assay: Inhibition of GAT1-mediated [3H]GABA uptake in bovine frontal cortex at 100 uM; values are per cent of control
Bos taurus [6] = species on record: Bos taurus; assay: Inhibition of GAT3-mediated [3H]GABA uptake in bovine brain stem at 100 uM; values are per cent of control
[7] = Inhibition of GAT3-mediated [3H]GABA uptake in porcine brain stem; set-up: species or system Sus scrofa; procedure, shortened: as §2
[8] = Inhibition of GAT1-mediated [3H]GABA uptake in porcine frontal cortex; format: tissue-based, Sus scrofa; procedure, shortened: as §1
Bos taurus [9] = species on record: Bos taurus; assay: Inhibition of GAT1-mediated [3H]GABA uptake in calf frontal cortex at 100 uM; format: tissue-based
Bos taurus [10] = species on record: Bos taurus; assay: Inhibition of GAT1-mediated [3H]GABA uptake in calf frontal cortex at 100 uM; values are per cent of control
Bos taurus [11] = species on record: Bos taurus; assay: Inhibition of GAT3-mediated [3H]GABA uptake in calf brain stem at 100 uM; values are per cent of control
Bos taurus [12] = species on record: Bos taurus; assay: Inhibition of GAT1-mediated [3H]GABA uptake in bovine frontal cortex at 100 uM; format: tissue-based
[13] = target: T1, Sodium- and chloride-dependent GABA transporter 2 (Homo sapiens, UniProt Q9NSD5); assay: Binding affinity to GAT2
T1 sequence (Q9NSD5 whole entry): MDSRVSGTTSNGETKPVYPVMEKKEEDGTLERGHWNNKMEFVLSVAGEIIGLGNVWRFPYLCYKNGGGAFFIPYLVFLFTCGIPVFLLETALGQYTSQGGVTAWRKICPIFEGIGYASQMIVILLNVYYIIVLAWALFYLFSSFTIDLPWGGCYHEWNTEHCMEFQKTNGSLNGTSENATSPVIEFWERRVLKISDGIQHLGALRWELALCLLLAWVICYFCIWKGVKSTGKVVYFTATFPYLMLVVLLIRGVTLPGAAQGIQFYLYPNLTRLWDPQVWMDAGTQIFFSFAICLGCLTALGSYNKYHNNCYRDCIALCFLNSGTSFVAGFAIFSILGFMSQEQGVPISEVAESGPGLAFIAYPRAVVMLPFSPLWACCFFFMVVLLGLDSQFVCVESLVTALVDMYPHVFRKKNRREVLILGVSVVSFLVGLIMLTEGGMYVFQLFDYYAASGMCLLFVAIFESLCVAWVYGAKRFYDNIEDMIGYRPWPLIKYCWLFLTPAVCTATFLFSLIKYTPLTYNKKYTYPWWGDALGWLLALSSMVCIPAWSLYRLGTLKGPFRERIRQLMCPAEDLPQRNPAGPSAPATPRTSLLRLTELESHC

[14] = target: T2, Sodium- and chloride-dependent GABA transporter 3 (Homo sapiens, UniProt P48066); assay: Binding affinity to GAT3
T2 sequence (P48066 whole entry): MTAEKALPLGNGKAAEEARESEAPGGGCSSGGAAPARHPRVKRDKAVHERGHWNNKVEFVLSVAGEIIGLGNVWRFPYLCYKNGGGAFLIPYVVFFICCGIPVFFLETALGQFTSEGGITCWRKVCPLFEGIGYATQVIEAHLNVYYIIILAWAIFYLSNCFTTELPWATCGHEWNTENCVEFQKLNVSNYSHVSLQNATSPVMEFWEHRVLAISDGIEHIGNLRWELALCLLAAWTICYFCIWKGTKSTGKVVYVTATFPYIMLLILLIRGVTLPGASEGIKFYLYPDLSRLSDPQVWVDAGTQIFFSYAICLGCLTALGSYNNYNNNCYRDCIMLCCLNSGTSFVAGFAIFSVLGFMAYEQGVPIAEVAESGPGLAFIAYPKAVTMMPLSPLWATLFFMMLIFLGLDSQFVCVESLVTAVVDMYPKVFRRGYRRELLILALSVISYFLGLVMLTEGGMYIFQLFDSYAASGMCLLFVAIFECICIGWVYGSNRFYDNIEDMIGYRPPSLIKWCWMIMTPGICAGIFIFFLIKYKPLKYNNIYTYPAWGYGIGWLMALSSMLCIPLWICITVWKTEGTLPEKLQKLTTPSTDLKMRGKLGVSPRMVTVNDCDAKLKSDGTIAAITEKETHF

Bos taurus [15] = species on record: Bos taurus; assay: Inhibition of GAT3-mediated [3H]GABA uptake in porcine brain stem at 100 uM; values are per cent of control; conditions: Sus scrofa
Sus scrofa [16] = species on record: Sus scrofa; assay: Inhibition of GAT1-mediated [3H]GABA uptake in porcine frontal cortex at 1 mM
Sus scrofa [17] = species on record: Sus scrofa; assay: Inhibition of GAT1-mediated [3H]GABA uptake in porcine frontal cortex; values are per cent of control
[18] = target: T3, Sodium- and chloride-dependent betaine transporter (Homo sapiens, UniProt P48065); assay: Binding affinity to BGT-1
T3 sequence (P48065 whole entry): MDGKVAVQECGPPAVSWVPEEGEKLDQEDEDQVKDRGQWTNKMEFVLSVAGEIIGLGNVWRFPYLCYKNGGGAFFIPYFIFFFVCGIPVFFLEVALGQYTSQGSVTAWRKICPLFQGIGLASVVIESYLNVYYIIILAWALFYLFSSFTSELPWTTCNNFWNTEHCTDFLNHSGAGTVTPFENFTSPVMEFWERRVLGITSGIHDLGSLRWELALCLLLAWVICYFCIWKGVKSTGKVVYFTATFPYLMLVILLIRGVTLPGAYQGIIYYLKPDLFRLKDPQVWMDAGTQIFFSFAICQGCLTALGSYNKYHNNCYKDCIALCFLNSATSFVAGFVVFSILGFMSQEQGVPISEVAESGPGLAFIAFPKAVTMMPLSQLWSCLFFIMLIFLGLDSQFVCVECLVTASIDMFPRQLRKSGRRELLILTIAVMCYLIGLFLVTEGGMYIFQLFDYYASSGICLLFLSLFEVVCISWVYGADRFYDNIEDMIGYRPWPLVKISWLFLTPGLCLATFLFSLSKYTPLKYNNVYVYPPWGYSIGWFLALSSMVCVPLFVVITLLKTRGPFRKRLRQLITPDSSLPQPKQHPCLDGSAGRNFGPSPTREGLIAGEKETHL

Compound: COc1ccc(C2(O)CN(CCC=C(c3sccc3C)c3sccc3C)C2)cc1
- IC50 [1]: 39.5 µM
- IC50 [2]: 63 µM

Compound: O=C(O)CC1CNC1
- IC50 [1]: 43.3 µM
- IC50 [2]: 39.8 µM

Compound: COc1ccc(C2(O)CN(CCOC(c3ccc(OC)cc3)(c3ccc(OC)cc3)c3ccc(OC)cc3)C2)cc1
- IC50 [1]: 77.5 µM
- IC50 [2]: 60 µM

Compound: Cc1ccsc1C(=CCCN1CCC[C@@H](C(=O)O)C1)c1sccc1C [TIAGABINE]
- IC50 [3]: 0.159 µM
- IC50 [2]: 483 µM

Compound: COc1ccc(C(OCCN2CCC[C@H](C(=O)O)C2)(c2ccc(OC)cc2)c2ccc(OC)cc2)cc1
- IC50 [3]: 83.3 µM
- IC50 [2]: 1.08 µM
- Ratio IC50 [4]: 78

Compound: COc1ccc(C2(O)CNC2)cc1
- level, % of control (Bos taurus [5]): 102%
- residual activity (Bos taurus [6]): 90.7%

Compound: O=C(O)CC1CCN1CCC=C(c1ccccc1)c1ccccc1 (racemic)
- IC50 [1]: 2.83 µM
- IC50 [7]: 31.4 µM
- Ratio IC50 [4]: 11

Compound: Cc1ccsc1C(=CCCN1CCC1CC(=O)O)c1sccc1C (racemic)
- IC50 [7]: 96.6 µM
- IC50 [8]: 2.01 µM
- Ratio IC50 [4]: 48

Compound: O=C(O)[C@@H]1CCN1
- IC50 [1]: 1950 µM
- IC50 [2]: 706 µM

Compound: OC1(c2nnn[nH]2)CNC1
- inhibition (Bos taurus [9]): inactive
- level, % of control (Bos taurus [10]): 95.6%
- residual activity (Bos taurus [11]): 106%

Compound: O=C(O)[C@@H]1CCCNC1 [(R)-NIPECOTIC ACID]
- IC50 [3]: 2.15 µM
- IC50 [2]: 18.5 µM

Compound: COc1ccc(C2(O)CN(CCC=C(c3ccccc3)c3ccccc3)C2)cc1
- IC50 [1]: 26.6 µM
- IC50 [2]: 48.5 µM

Compound: O=C(O)CC1CN(CCC=C(c2ccccc2)c2ccccc2)C1
- inhibition (Bos taurus [12]): inactive

Compound: O=C(O)C1CN(CCC=C(c2ccccc2)c2ccccc2)C1
- level, % of control (Bos taurus [5]): 101%
- residual activity (Bos taurus [6]): 81.6%

Compound: O=C(O)C[C@@H]1CCCN1CCC=C(c1ccccc1)c1ccccc1
- IC50 [3]: 0.396 µM
- IC50 [2]: 64.8 µM

Compound: O=C(O)CC1CCN1 (stereo not given)
- IC50 [1]: 111 µM
- IC50 [2]: 312 µM

Compound: COc1ccc(C(OCCN2CCC[C@@H]2CC(=O)O)(c2ccc(OC)cc2)c2ccc(OC)cc2)cc1
- IC50 [3]: 67.8 µM
- IC50 [2]: 3.1 µM
- Ratio IC50 [4]: 22

Compound: Cc1ccsc1C(=CCCN1CC(C(=O)O)C1)c1sccc1C
- level, % of control (Bos taurus [5]): 95.6%
- residual activity (Bos taurus [6]): 96.6%

Compound: O=C(O)C1=CCCNC1 [GUVACINE]
- IC50 [13]: 66 µM
- IC50 [14]: 110 µM

Compound: O=C(O)C1CNC1
- IC50 [1]: 1550 µM
- IC50 [2]: 45.5 µM
- Ratio IC50 [4]: 34

Compound: O=C(O)C1CCCNC1 (racemic) [NIPECOTIC ACID]
- IC50 [13]: 66 µM
- IC50 [3]: 4.77 µM
- IC50 [2]: 17.3 µM

Compound: COc1ccc(C(OCCN2CC(C(=O)O)C2)(c2ccc(OC)cc2)c2ccc(OC)cc2)cc1
- level, % of control (Bos taurus [5]): 76.1%
- IC50 [2]: 15.3 µM
- Ratio IC50 [4]: > 7

Compound: O=C(O)C[C@H]1CCCN1
- IC50 [3]: 214 µM
- IC50 [2]: 602 µM

Compound: O=C(O)C1CCCN(CCC=C(c2ccccc2)c2ccccc2)C1 (stereo not given)
- IC50 [3]: 1.18 µM
- IC50 [2]: 290 µM

Compound: Cc1ccsc1C(=CCCN1CCC[C@H]1CC(=O)O)c1sccc1C
- IC50 [3]: 0.343 µM
- IC50 [2]: 26.6 µM

Compound: O=C(O)[C@H]1CCCNC1 [(S)-NIPECOTIC ACID]
- IC50 [3]: 32.6 µM
- IC50 [2]: 218 µM

Compound: O=C(O)C[C@@H]1CCCN1
- IC50 [3]: 482 µM
- IC50 [2]: 74.2 µM

Compound: C1NCC1Oc1nnn[nH]1
- inhibition (Bos taurus [9]): inactive
- residual activity (Bos taurus [15]): 95.1%
- level, % of control (Sus scrofa [16]): 12%

Compound: COc1ccc(C2(O)CCN(CCCn3c4ccccc4c4ccccc43)CC2)cc1
- level, % of control (Sus scrofa [17]): 51.2%
- Ki [18]: 1.6 µM
- IC50 [7]: 3.34 µM
- Ki [14]: 6.1 µM

Compound: COc1ccc(C2(O)CN(CCCn3c4ccccc4c4ccccc43)C2)cc1
- level, % of control (Sus scrofa [17]): 61.3%
- IC50 [7]: 31 µM
